Experimental data reported in ChEMBL document CHEMBL2331333, “Synthesis, biological evaluation of new oxazolidino-sulfonamides as potential antimicrobial agents” (2013).
Converted amounts (≈) assume the structure as drawn. The source made the active and inactive calls. No cut-off for these calls is given here.

Tested on: Staphylococcus aureus
Test: Antibacterial activity against Staphylococcus aureus MTCC 96 after 24 hrs by agar dilution method
Format: functional
Details: MTCC 96, 24 h

| Structure (SMILES) | MIC [µg/mL] |
| --- | --- |
| O=C1O[C@@H](CNS(=O)(=O)c2ccc(F)cc2)CN1c1ccc(N2CCNCC2)c(F)c1 | 8 (≈ 17.7 µM) |
| O=C1O[C@@H](CNS(=O)(=O)c2ccc(C(F)(F)F)cc2)CN1c1ccc(N2CCNCC2)c(F)c1 | 6 (≈ 11.9 µM) |

Tested on: Staphylococcus
Test: Antibacterial activity against Staphylococcus MLS-16 MTCC 2940 after 24 hrs by agar dilution method
Format: functional
Details: MLS-16 MTCC 2940, 24 h

| Structure (SMILES) | MIC [µg/mL] |
| --- | --- |
| O=C1O[C@@H](CNS(=O)(=O)c2ccc(F)cc2)CN1c1ccc(N2CCOCC2)c(F)c1 | 10 (≈ 22.1 µM) |
| O=C1O[C@@H](CNS(=O)(=O)c2ccc(F)cc2)CN1c1ccc(N2CCNCC2)c(F)c1 | 8 (≈ 17.7 µM) |
| O=C1O[C@@H](CNS(=O)(=O)c2ccc(C(F)(F)F)cc2)CN1c1ccc(N2CCNCC2)c(F)c1 | 6 (≈ 11.9 µM) |

Tested on: Micrococcus luteus
Test: Antibacterial activity against Micrococcus luteus MTCC 2470 after 24 hrs by agar dilution method
Format: functional
Details: MTCC 2470, 24 h

| Structure (SMILES) | MIC [µg/mL] |
| --- | --- |
| O=C1O[C@@H](CNS(=O)(=O)c2ccc(F)cc2)CN1c1ccc(N2CCNCC2)c(F)c1 | 4 (≈ 8.84 µM) |
| O=C1O[C@@H](CNS(=O)(=O)c2ccc(C(F)(F)F)cc2)CN1c1ccc(N2CCNCC2)c(F)c1 | 8 (≈ 15.9 µM) |

Tested on: Staphylococcus
Test: Antibacterial activity against Staphylococcus MLS-16 MTCC 2940 at 20 ug/ml after 24 hrs by disk diffusion method
Format: functional
Details: MLS-16 MTCC 2940, 24 h, read-out: IZ

| Structure (SMILES) | zone of inhibition at 20 µg/mL [mm] |
| --- | --- |
| O=C1O[C@@H](CNS(=O)(=O)c2ccc(F)cc2)CN1c1ccc(N2CCNCC2)c(F)c1 | 17 |
| O=C1O[C@@H](CNS(=O)(=O)c2ccc(C(F)(F)F)cc2)CN1c1ccc(N2CCNCC2)c(F)c1 | 15 |

Tested on: Pseudomonas aeruginosa
Test: Antibacterial activity against Pseudomonas aeruginosa MTCC 2453 after 24 hrs by agar dilution method
Format: functional
Details: MTCC 2453, 24 h

| Structure (SMILES) | MIC [µg/mL] |
| --- | --- |
| O=C1O[C@@H](CNS(=O)(=O)c2cccc(Cl)c2)CN1c1ccc(N2CCSCC2)c(F)c1 | 10 (≈ 20.6 µM) |
| O=C1O[C@@H](CNS(=O)(=O)c2ccc(F)cc2)CN1c1ccc(N2CCOCC2)c(F)c1 | 10 (≈ 22.1 µM) |
| O=C1O[C@@H](CNS(=O)(=O)c2ccc(F)cc2)CN1c1ccc(N2CCNCC2)c(F)c1 | 4 (≈ 8.84 µM) |
| O=C1O[C@@H](CNS(=O)(=O)c2ccc(C(F)(F)F)cc2)CN1c1ccc(N2CCNCC2)c(F)c1 | 8 (≈ 15.9 µM) |

Tested on: Micrococcus luteus
Test: Antibacterial activity against Micrococcus luteus MTCC 2470 at 80 ug/ml after 24 hrs by agar dilution method
Format: functional, organism-based
Details: not given

| Structure (SMILES) | Activity |
| --- | --- |
| O=C1O[C@@H](CNS(=O)(=O)c2cccc(Cl)c2)CN1c1ccc(N2CCSCC2)c(F)c1 | inactive |
| O=C1O[C@@H](CNS(=O)(=O)c2cc(S(=O)(=O)c3ccccc3)cs2)CN1c1ccc(N2CCOCC2)c(F)c1 | inactive |
| O=C1O[C@@H](CNS(=O)(=O)c2ccc(F)cc2)CN1c1ccc(N2CCOCC2)c(F)c1 | inactive |

Tested on: Bacillus subtilis
Test: Antibacterial activity against Bacillus subtilis MTCC 121 after 24 hrs by agar dilution method
Format: functional
Details: MTCC 121, 24 h

| Structure (SMILES) | MIC [µg/mL] |
| --- | --- |
| O=C1O[C@@H](CNS(=O)(=O)c2cccc(Cl)c2)CN1c1ccc(N2CCSCC2)c(F)c1 | 20 (≈ 41.2 µM) |
| O=C1O[C@@H](CNS(=O)(=O)c2ccc(F)cc2)CN1c1ccc(N2CCOCC2)c(F)c1 | 10 (≈ 22.1 µM) |
| O=C1O[C@@H](CNS(=O)(=O)c2ccc(F)cc2)CN1c1ccc(N2CCNCC2)c(F)c1 | 10 (≈ 22.1 µM) |
| O=C1O[C@@H](CNS(=O)(=O)c2ccc(C(F)(F)F)cc2)CN1c1ccc(N2CCNCC2)c(F)c1 | 8 (≈ 15.9 µM) |

Tested on: Staphylococcus
Test: Antibacterial activity against Staphylococcus MLS-16 MTCC 2940 at 80 ug/ml after 24 hrs by agar dilution method
Format: functional, organism-based
Details: not given

| Structure (SMILES) | Activity |
| --- | --- |
| O=C1O[C@@H](CNS(=O)(=O)c2cccc(Cl)c2)CN1c1ccc(N2CCSCC2)c(F)c1 | inactive |
| O=C1O[C@@H](CNS(=O)(=O)c2cc(S(=O)(=O)c3ccccc3)cs2)CN1c1ccc(N2CCOCC2)c(F)c1 | inactive |

Tested on: Staphylococcus aureus
Test: Antibacterial activity against Staphylococcus aureus MTCC 96 at 80 ug/ml after 24 hrs by agar dilution method
Format: functional, organism-based
Details: not given

| Structure (SMILES) | Activity |
| --- | --- |
| O=C1O[C@@H](CNS(=O)(=O)c2cccc(Cl)c2)CN1c1ccc(N2CCSCC2)c(F)c1 | inactive |
| O=C1O[C@@H](CNS(=O)(=O)c2cc(S(=O)(=O)c3ccccc3)cs2)CN1c1ccc(N2CCOCC2)c(F)c1 | inactive |

Tested on: Raoultella planticola
Test: Antibacterial activity against Klebsiella planticola MTCC 530 at 80 ug/ml after 24 hrs by agar dilution method
Format: functional, organism-based
Details: not given

| Structure (SMILES) | Activity |
| --- | --- |
| O=C1O[C@@H](CNS(=O)(=O)c2cccc(Cl)c2)CN1c1ccc(N2CCSCC2)c(F)c1 | inactive |
| O=C1O[C@@H](CNS(=O)(=O)c2cc(S(=O)(=O)c3ccccc3)cs2)CN1c1ccc(N2CCOCC2)c(F)c1 | inactive |
| O=C1O[C@@H](CNS(=O)(=O)c2ccc(F)cc2)CN1c1ccc(N2CCNCC2)c(F)c1 | inactive |
| O=C1O[C@@H](CNS(=O)(=O)c2ccc(C(F)(F)F)cc2)CN1c1ccc(N2CCNCC2)c(F)c1 | inactive |

Tested on: Pseudomonas aeruginosa
Test: Antibacterial activity against Pseudomonas aeruginosa MTCC 2453 at 20 ug/ml after 24 hrs by disk diffusion method
Format: functional
Details: MTCC 2453, 24 h, read-out: IZ

| Structure (SMILES) | zone of inhibition at 20 µg/mL [mm] |
| --- | --- |
| O=C1O[C@@H](CNS(=O)(=O)c2ccc(F)cc2)CN1c1ccc(N2CCNCC2)c(F)c1 | 18 |
| O=C1O[C@@H](CNS(=O)(=O)c2ccc(C(F)(F)F)cc2)CN1c1ccc(N2CCNCC2)c(F)c1 | 16 |

Tested on: Candida albicans
Test: Antifungal activity against Candida albicans MTCC 3017 at 80 ug/ml after 48 hrs by agar dilution method
Format: functional, organism-based
Details: not given
How it was run: (§1)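 Same disk/dilution format as the antibacterial assay, on potato dextrose agar (39 g/L). Compounds were from DMSO stock, loaded at 1 to 80 per disk, in triplicate. Plates were incubated at 28 ± 2 °C for 48 h. MIC was the lowest amount that arrested growth. Equivalent DMSO served as solvent control.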

| Structure (SMILES) | Activity |
| --- | --- |
| O=C1O[C@@H](CNS(=O)(=O)c2cccc(Cl)c2)CN1c1ccc(N2CCSCC2)c(F)c1 | inactive |
| O=C1O[C@@H](CNS(=O)(=O)c2cc(S(=O)(=O)c3ccccc3)cs2)CN1c1ccc(N2CCOCC2)c(F)c1 | inactive |

Tested on: Pseudomonas aeruginosa
Test: Antibacterial activity against Pseudomonas aeruginosa MTCC 2453 at 80 ug/ml after 24 hrs by agar dilution method
Format: functional, organism-based
Details: not given

| Structure (SMILES) | Activity |
| --- | --- |
| O=C1O[C@@H](CNS(=O)(=O)c2cc(S(=O)(=O)c3ccccc3)cs2)CN1c1ccc(N2CCOCC2)c(F)c1 | inactive |

Tested on: Bacillus subtilis
Test: Antibacterial activity against Bacillus subtilis MTCC 121 at 20 ug/ml after 24 hrs by disk diffusion method
Format: functional
Details: MTCC 121, 24 h, read-out: IZ

| Structure (SMILES) | zone of inhibition at 20 µg/mL [mm] |
| --- | --- |
| O=C1O[C@@H](CNS(=O)(=O)c2ccc(F)cc2)CN1c1ccc(N2CCNCC2)c(F)c1 | 20 |
| O=C1O[C@@H](CNS(=O)(=O)c2ccc(C(F)(F)F)cc2)CN1c1ccc(N2CCNCC2)c(F)c1 | 16 |

Tested on: Candida albicans
Test: Antifungal activity against Candida albicans MTCC 3017 after 48 hrs by agar dilution method
Format: functional
Details: MTCC 3017, 48 h
How it was run: as §1

| Structure (SMILES) | MIC [µg/mL] |
| --- | --- |
| O=C1O[C@@H](CNS(=O)(=O)c2ccc(F)cc2)CN1c1ccc(N2CCOCC2)c(F)c1 | 10 (≈ 22.1 µM) |
| O=C1O[C@@H](CNS(=O)(=O)c2ccc(F)cc2)CN1c1ccc(N2CCNCC2)c(F)c1 | 8 (≈ 17.7 µM) |
| O=C1O[C@@H](CNS(=O)(=O)c2ccc(C(F)(F)F)cc2)CN1c1ccc(N2CCNCC2)c(F)c1 | 10 (≈ 19.9 µM) |

Tested on: Staphylococcus aureus
Test: Antibacterial activity against Staphylococcus aureus MTCC 96 at 20 ug/ml after 24 hrs by disk diffusion method
Format: functional
Details: MTCC 96, 24 h, read-out: IZ

| Structure (SMILES) | zone of inhibition at 20 µg/mL [mm] |
| --- | --- |
| O=C1O[C@@H](CNS(=O)(=O)c2ccc(F)cc2)CN1c1ccc(N2CCNCC2)c(F)c1 | 17 |
| O=C1O[C@@H](CNS(=O)(=O)c2ccc(C(F)(F)F)cc2)CN1c1ccc(N2CCNCC2)c(F)c1 | 17 |

Tested on: Candida albicans
Test: Antifungal activity against Candida albicans MTCC 3017 at 20 ug/ml after 24 hrs by disk diffusion method
Format: functional
Details: MTCC 3017, 24 h, read-out: IZ

| Structure (SMILES) | zone of inhibition at 20 µg/mL [mm] |
| --- | --- |
| O=C1O[C@@H](CNS(=O)(=O)c2ccc(F)cc2)CN1c1ccc(N2CCNCC2)c(F)c1 | 16 |
| O=C1O[C@@H](CNS(=O)(=O)c2ccc(C(F)(F)F)cc2)CN1c1ccc(N2CCNCC2)c(F)c1 | 15 |

Tested on: Micrococcus luteus
Test: Antibacterial activity against Micrococcus luteus MTCC 2470 at 20 ug/ml after 24 hrs by disk diffusion method
Format: functional
Details: MTCC 2470, 24 h, read-out: IZ

| Structure (SMILES) | zone of inhibition at 20 µg/mL [mm] |
| --- | --- |
| O=C1O[C@@H](CNS(=O)(=O)c2ccc(F)cc2)CN1c1ccc(N2CCNCC2)c(F)c1 | 14 |
| O=C1O[C@@H](CNS(=O)(=O)c2ccc(C(F)(F)F)cc2)CN1c1ccc(N2CCNCC2)c(F)c1 | 13 |

Tested on: Bacillus subtilis
Test: Antibacterial activity against Bacillus subtilis MTCC 121 at 80 ug/ml after 24 hrs by agar dilution method
Format: functional, organism-based
Details: not given

| Structure (SMILES) | Activity |
| --- | --- |
| O=C1O[C@@H](CNS(=O)(=O)c2cc(S(=O)(=O)c3ccccc3)cs2)CN1c1ccc(N2CCOCC2)c(F)c1 | inactive |

Tested on: Mycobacterium tuberculosis
Test: Antibacterial activity against Mycobacterium tuberculosis H37Rv at 32 ug/ml […] by agar dilution method
Format: functional, organism-based
Details: not given

| Structure (SMILES) | Activity |
| --- | --- |
| O=C1O[C@@H](CNS(=O)(=O)c2cccc(Cl)c2)CN1c1ccc(N2CCSCC2)c(F)c1 | inactive |
| O=C1O[C@@H](CNS(=O)(=O)c2cc(S(=O)(=O)c3ccccc3)cs2)CN1c1ccc(N2CCOCC2)c(F)c1 | inactive |

Tested on: Escherichia coli
Test: Antibacterial activity against Escherichia coli MTCC 739 at 80 ug/ml after 24 hrs by agar dilution method
Format: functional, organism-based
Details: not given

| Structure (SMILES) | Activity |
| --- | --- |
| O=C1O[C@@H](CNS(=O)(=O)c2cccc(Cl)c2)CN1c1ccc(N2CCSCC2)c(F)c1 | inactive |
| O=C1O[C@@H](CNS(=O)(=O)c2cc(S(=O)(=O)c3ccccc3)cs2)CN1c1ccc(N2CCOCC2)c(F)c1 | inactive |
| O=C1O[C@@H](CNS(=O)(=O)c2ccc(F)cc2)CN1c1ccc(N2CCNCC2)c(F)c1 | inactive |
| O=C1O[C@@H](CNS(=O)(=O)c2ccc(C(F)(F)F)cc2)CN1c1ccc(N2CCNCC2)c(F)c1 | inactive |

Tested on: Mycobacterium tuberculosis
Test: Antibacterial activity against Mycobacterium tuberculosis H37Rv after 2 to 3 weeks by broth microdilution method
Format: functional
Details: not given
How it was run: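 M. tuberculosis H37Rv, first screened at a single concentration of 32 in triplicate in a microtiter plate (microplate dilution assay). Compounds active in this screen were then taken to MIC determination by broth microdilution. Compounds were dissolved in DMSO.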

| Structure (SMILES) | MIC [µg/mL] |
| --- | --- |
| O=C1O[C@@H](CNS(=O)(=O)c2ccc(F)cc2)CN1c1ccc(N2CCOCC2)c(F)c1 | 1 (≈ 2.21 µM) |
